# Sampled rows, rich in hits. Any-hit rate of the full collection: about 7.9%.
# HEK293 NFkB inh: inhibitors of PMA/ionomycin-induced NF-kB reporter, primary screen, antigen receptor NF-kB inhibitor project, cell-based, HEK-293 luciferase reporter, luminescence. inhibition, % at 3 µM. HEK-293 NF-kB luciferase reporter. AID 465, 2006. hit rate 0.21% among 62,000;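 active = inhibition above the mean of all tested compounds plus 3 SD, cut at about 40% in these data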
#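 Reagent: PMA plus ionomycin mix as NF-kB-activating stimulus. Assay system: NF-kB luciferase reporter HEK-293 cells. Technique: luminescence from luciferase substrate reagent. Incubation: 1 h compound pre-incubation, 16 h PMA/ionomycin at 37 °C. Benchmarks: DMSO only as uninhibited control, 10 µM reference inhibitor as full inhibition. Repeats: tested once.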
# SF1 activator: activators of human SF-1, primary screen, cell-based, CHO-K1, Gal4-SF-1 LBD, luciferase luminescence | Steroidogenic factor 1 (Homo sapiens), Q13285 | CHO-K1 Gal4-SF-1 LBD luciferase reporter; % increase over DMSO SF-1-specific signal | activation, % at 10 µM | hit rate 1.9% among 65,000 | AID 522, 2006;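 active = activation above the mean activation of all tested compounds plus 3 SD, cut at about 50% in these data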
#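 Assay system: CHO-K1 cells co-transfected with Gal4 DBD–human SF-1 LBD, 5xGal4 luciferase reporter / Input: 4,000 cells per well / Incubation: 20 h compound exposure at 37 °C after 1 h cell settling / Detection: SteadyLite luciferase luminescence / Control set: DMSO negative control and −SF1 background wells / Replication: one test per compound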
# JNK3 blocker: JNK3 kinase activity inhibitors, primary screen, biochemical, human, purified enzyme. HTS. inhibition, % at 8 µM. hit rate 0.61% among 60,000. AID 746, 2007; in the data active = inhibition above about 17%
# RORA act: activators of orphan receptor RORA, primary screen, cell-based, luminescence | Nuclear receptor ROR-alpha (Homo sapiens), P35398 | CHO-K1 Gal4-RORA LBD luciferase reporter; percent increase over mock-subtracted basal signal | activation, % at 10 µM | hit rate 1.5% among 65,000 | AID 560, 2006;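 active = activation above the mean of all tested compounds plus 3 SD, cut at about 49% in these data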
# D1 allo mod: D1 CRE-luciferase signal change, two-sided – cell-based, HEK293 D1, dopamine EC30, D1 allosteric modulator project, primary screen. D(1A) dopamine receptor (Homo sapiens), P21728. dopamine EC30 potentiation; actives deviate in either direction. B-score at 10 µM. hit rate 5.9% among 58,000;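 active = luminescence count or its row- and column-corrected plate score outside the 99.7% band of the plate's sample wells, on either side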
# Target sequence (P21728 whole entry, looked up): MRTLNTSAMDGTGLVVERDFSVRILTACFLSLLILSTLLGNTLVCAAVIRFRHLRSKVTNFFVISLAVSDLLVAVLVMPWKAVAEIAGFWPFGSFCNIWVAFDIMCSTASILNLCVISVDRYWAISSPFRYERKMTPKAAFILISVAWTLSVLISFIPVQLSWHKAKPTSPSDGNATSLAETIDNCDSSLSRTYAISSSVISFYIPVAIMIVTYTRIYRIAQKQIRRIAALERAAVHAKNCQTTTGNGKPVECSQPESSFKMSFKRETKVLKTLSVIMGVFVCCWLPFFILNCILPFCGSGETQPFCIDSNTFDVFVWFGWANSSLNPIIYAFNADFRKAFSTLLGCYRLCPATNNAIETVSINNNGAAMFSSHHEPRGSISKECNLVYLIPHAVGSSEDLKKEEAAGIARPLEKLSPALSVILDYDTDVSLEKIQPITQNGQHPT
# A number is an active result; . = inactive; / = no result shown.
SMILES,HEK293 NFkB inh,SF1 activator,JNK3 blocker,RORA act,D1 allo mod
COCCCn1cnc2oc3nc4ccccc4nc3c2c1=O,.,.,.,50,.
Cc1cn(S(=O)(=O)c2ccc(Br)c3ccccc23)cn1,.,.,40,.,.
Cc1noc(NS(=O)(=O)c2ccc(NC(=O)CSc3nc4c(cc3C#N)CCCC4)cc2)c1C,.,.,.,.,.
Cc1ccc(-c2cnc(-c3ccncc3)o2)cc1,.,64.8,.,57.5,.
CCCOC(=O)C1=C(C)NC2=C(C(=O)CCC2)C1c1ccc(N(C)C)cc1 (stereo not given),.,.,.,.,/
CN(CC(=O)Nc1nccs1)S(=O)(=O)c1ccc(F)cc1,.,.,.,.,.
CCCc1cc(C(=O)N(C2CCCCC2)C2CCCCC2)no1,.,.,.,.,.
CCCCc1c(C)c2ccc(OCC(C)=O)cc2oc1=O,/,74,.,.,/
CCCc1cc(C(=O)NC2CCCCC2)no1,.,54,.,.,.
Clc1ccc(-n2ncc3c(NCc4ccccn4)ncnc32)cc1,/,74,.,.,/
Nc1ccc(-c2nc3c(Cl)cc(N)cc3[nH]2)cc1,.,.,.,.,-2.6
COc1cc(OC)c(N2CC34C=CC(O3)C(C(=O)O)C4C2=O)cc1Cl (stereo not given),.,.,.,.,.
CC(C)(C)NC(=O)Nc1ccccc1C(N)=O,.,.,.,.,-4.3
COc1cccc(C(=O)Nc2nnc(C(C)C)s2)c1,.,.,/,.,-3.3
CCn1c(C)csc1=NC(=O)c1ccccc1O,.,.,22.7,.,.
Cc1cc(NC(=O)CSc2nc3c(c(=O)n2Cc2ccccc2)SC(C)C3)no1 (stereo not given),.,.,.,.,5.52
CCn1c2ccccc2c2nnc(SCN3C(=O)c4ccccc4C3=O)nc21,.,.,.,.,9.5
CN1C(=S)SC(/[N+]([O-])=C\c2cccs2)C1(C)C (stereo not given),.,.,.,.,-7.5
Cc1ccc2nc(-c3ccccc3)cn2c1,70.8,.,.,.,/
C=CCNc1ncnc2c1cnn2-c1ccc(Cl)cc1,.,50,.,.,/
CCOC(=O)N1CCN(C(=O)CSCC(=O)Nc2nc(-c3ccc4c(c3)OCO4)cs2)CC1,.,.,.,.,.
CC(C)N(Cc1nnc(-c2ccccc2Cl)o1)C(=O)c1cccc(C#N)c1,.,.,/,.,/
O=c1/c(=C\c2ccc3c(c2)OCO3)sc2n1CCCN=2,.,.,.,55,/
CCOc1ccccc1NC1c2ccccc2C(=O)N1c1ccc(C)cn1 (stereo not given),.,.,.,63,.
Cn1ncc(C#N)c1/N=C/N1CCOCC1,.,.,.,.,.
SMILES,HEK293 NFkB inh,SF1 activator,JNK3 blocker,RORA act,D1 allo mod
CCCCN(CCCC)CCCOC(=O)c1ccc(N)cc1,/,.,.,.,.
CCOC(=O)C1=C(C)OC(N)=C(C#N)C1c1cc2ccccc2nc1N1CCCCC1 (stereo not given),/,.,22,.,/
CCCC(=O)Nc1ccc(NC(=O)c2ccccn2)cn1,.,.,/,89.1,.
CCCN(CCO)Cc1ccc(F)c(Br)c1,.,.,.,.,.
CC1CCc2cccc3c2N1c1cc(C#N)c(C#N)cc1O3 (stereo not given),.,.,.,.,.
c1ccc(-c2onc3cc4c(cc23)OCCO4)cc1,.,.,22.1,74.3,.
CN1C(=S)SC(N(O)C(=O)Nc2ccccc2)C1(C)C (stereo not given),/,.,.,.,/
Cc1nc2ccccc2c(=O)n1NCc1cc(Br)cs1,.,.,.,.,/
COc1ccc2c(c1)S/C(=C\C(=O)c1ccncc1)N2C,.,.,.,58,.
CN1C(=O)CSc2ccc(NC(=O)N3CCc4ccccc43)cc21,.,105,.,75,.
COC(=O)c1sc(NC(=O)c2cc3c(s2)CCCC3)nc1C,.,.,.,.,.
c1c2c(cc3sc(N4CCOCC4)nc13)OCCO2,.,.,.,.,-4.87
O=C(c1cc2c(s1)-c1ccccc1OC2)N1CCN(c2ccccn2)CC1,.,.,.,.,.
CCCc1nc2oc3c(N4CCNCC4)ncnc3c2c2c1CCCC2,.,.,.,.,.
COC(=O)c1ccc2c(=O)n(Cc3ccc4c(c3)OCO4)c(SCC(=O)N3CCCC3)nc2c1,.,.,/,.,.
CC(C)COc1ccc(-c2nnc(-c3ccncc3)o2)cc1,.,85,.,.,/
Cc1sc(NC(=O)COc2cccc(-n3cnnn3)c2)c(C#N)c1C,.,.,.,.,.
CNC(=O)c1ccccc1NC(=O)c1cccc(S(=O)(=O)N2CCC(C)CC2)c1,.,.,.,.,-3.7
CC(C)OC(=O)c1c(N)sc2c1CCCC2,.,.,.,.,11.1
COC(=O)c1sccc1NC(=O)CN1CCN(c2ccc(F)cc2)CC1,.,.,46.5,.,.
CC(C)P(=O)(Cc1cccc(C#N)c1)C(C)C,.,.,.,.,.
O=C(c1cc(-c2cccc(O)c2)on1)N1CCOCC1,.,.,.,.,-5
Cc1csc(NC(=O)c2cc3c(s2)CCC3)n1,.,.,/,.,-5.6
CN(C)c1nc(Nc2ccc(Cl)cc2)nc(OCC#N)n1,.,.,.,.,.
CCOc1cccc(C=Nc2cc(C)cc(C)c2O)c1O,.,.,.,.,-3.75
SMILES,HEK293 NFkB inh,SF1 activator,JNK3 blocker,RORA act,D1 allo mod
NC1=NC(c2ccccc2Cl)n2c(nc3ccccc32)N1 (stereo not given),.,.,.,.,.
Cc1ccc(NC(=O)c2c(C)nc(Nc3nc4ccccc4o3)nc2C)cc1,.,.,.,.,.
Cc1ccc(C(=O)Nc2cnc3sc(C)nn3c2=O)cc1,.,.,.,.,.
O=C(CSCC(=O)N1CCOCC1)Nc1nc(-c2ccc3c(c2)OCO3)cs1,.,.,.,52,.
CCn1c(CCNC(=O)c2ccc(OC)c(OC)c2)nc2ccccc21,.,.,/,.,-4.87
O=C(c1cc2c(s1)-c1ccccc1OC2)N1CCCC1,.,.,.,84,.
Cn1nnnc1SCCOc1ccc(C#N)cc1,.,.,.,.,/

# Source: PubChem BioAssay (several laboratories)
